≈ marks a conversion by molar mass, not a printed value.
Columns and labels:
Plasmodium falciparum = experiment: Antimalarial activity against chloroquine-sensitive Plasmodium falciparum 3D7; assay type: functional, organism-based
Outline: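 Chloroquine-sensitive P. falciparum 3D7 grown in vitro with ciprofloxacin as the reference standard; IC50 reported as mass concentration ± SE.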

HEK293 [1] = experiment: Cytotoxicity against human HEK293 cells 1 to 100 uM after 24 to 72 hrs by MTT assay; assay type: cell-based
Outline: (§1)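 HEK-293 monolayers were kept in DMEM at 37 °C under 5% CO2 and seeded at about 4000 cells/well for 24 h. Medium was then replaced with fresh medium holding compound at 1, 10, 20, 30, 50 and 100 concentration units, and cells were incubated 24, 48 and 72 h. Viability was read by MTT and IC50 calculated.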

HEK293 [2] = experiment: Cytotoxicity against human HEK293 cells after 24 to 72 hrs by MTT assay; assay type: cell-based; outline: as §1

| Compound | IC50 (Plasmodium falciparum) | Activity (HEK293 [1]) | IC50 (HEK293 [2]) |
| --- | --- | --- | --- |
| CCOC(=O)c1cn(Cc2cn(CCO)nn2)c2cc(Cl)c(F)cc2c1=O | 14.3 µg/mL (≈ 36.3 µM) |  |  |
| CCCCn1cc(C(=O)OCC)c(=O)c2cc(F)c(Cl)cc21 | 6.96 µg/mL (≈ 21.4 µM) |  |  |
| O=C(O)c1c[nH]c2cc(Cl)c(F)cc2c1=O | 4.32 µg/mL (≈ 17.9 µM) | Non-toxic |  |
| CCCn1cc(C(=O)OCC)c(=O)c2cc(F)c(Cl)cc21 | 4.86 µg/mL (≈ 15.6 µM) |  |  |
| CCOC(=O)c1cn(Cc2cn(-c3ccc(Cl)cc3)nn2)c2cc(Cl)c(F)cc2c1=O | 13 µg/mL (≈ 28.2 µM) |  |  |
| CCOC(=O)c1cn(CCO)c2cc(Cl)c(F)cc2c1=O | 4.26 µg/mL (≈ 13.6 µM) |  |  |
| CCOC(=O)c1cn(CC#N)c2cc(Cl)c(F)cc2c1=O | 2.56 µg/mL (≈ 8.29 µM) |  |  |
| CCOC(=O)c1cn(Cc2c[nH]nn2)c2cc(Cl)c(F)cc2c1=O | 1.33 µg/mL (≈ 3.79 µM) | Toxic |  |
| CCOC(=O)c1cn(Cc2cn(-c3ccnc4cc(Cl)ccc34)nn2)c2cc(Cl)c(F)cc2c1=O | 4.06 µg/mL (≈ 7.92 µM) | Non-toxic |  |
| O=C(O)c1cn(C2CC2)c2cc(N3CCNCC3)c(F)cc2c1=O [CIPROFLOXACIN] | 8.82 µg/mL (≈ 26.6 µM) |  |  |

The next lines start with results.

| IC50 (Plasmodium falciparum) | Compound | Activity (HEK293 [1]) | IC50 (HEK293 [2]) |
| --- | --- | --- | --- |
| 5.81 µg/mL (≈ 21.5 µM) | CCOC(=O)c1c[nH]c2cc(Cl)c(F)cc2c1=O |  |  |
| 5.4 µg/mL (≈ 13.7 µM) | CCCn1cc(Cn2cc(C(=O)OCC)c(=O)c3cc(F)c(Cl)cc32)nn1 |  |  |
| 5.26 µg/mL (≈ 12.4 µM) | CCOC(=O)c1cn(Cc2cn(CC(=O)OC)nn2)c2cc(Cl)c(F)cc2c1=O |  |  |
| 6.97 µg/mL (≈ 22.3 µM) | CCOC(=O)c1cn(C(C)C)c2cc(Cl)c(F)cc2c1=O |  |  |
| 3.46 µg/mL (≈ 11.2 µM) | C#CCn1cc(C(=O)OCC)c(=O)c2cc(F)c(Cl)cc21 |  |  |
| 11.8 µg/mL (≈ 41.7 µM) | CCOC(=O)c1cn(C)c2cc(Cl)c(F)cc2c1=O |  |  |
| 15.2 µg/mL (≈ 51.1 µM) | CCOC(=O)c1cn(CC)c2cc(Cl)c(F)cc2c1=O |  |  |
| 12.2 µg/mL (≈ 27.7 µM) | CCOC(=O)c1cn(Cc2cn(Cc3ccccc3)nn2)c2cc(Cl)c(F)cc2c1=O |  |  |
| 2.73 µg/mL (≈ 5.92 µM) | CCOC(=O)c1cn(Cc2cn(-c3cccc(Cl)c3)nn2)c2cc(Cl)c(F)cc2c1=O |  |  |
| 6.83 µg/mL (≈ 19 µM) | CCOC(=O)c1cn(Cc2ccccc2)c2cc(Cl)c(F)cc2c1=O |  |  |
| 4.3 µg/mL (≈ 9.67 µM) | CCOC(=O)c1cn(Cc2cn(-c3ccc(F)cc3)nn2)c2cc(Cl)c(F)cc2c1=O |  | 63.8 µM |
| 3.4 µg/mL (≈ 7.09 µM) | CCOC(=O)c1cn(Cc2cn(-c3ccc(F)c(Cl)c3)nn2)c2cc(Cl)c(F)cc2c1=O |  | 41.9 µM |
